Results published in ChEMBL document CHEMBL1821569, “Synthesis of novel 1,2,5-trisubstituted benzimidazoles as potential antitumor agents” (2011).

Columns and labels:
Format in all cases: functional
PC-3 = experiment: Antitumor activity against human PC3 cells after 48 hrs by SRB assay; conditions: PC-3, 48 h; for CC50: read-out: LC50 (the source's name)
Outline: (§1)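 NCI 60-cell-line secondary screen. Cells were exposed continuously to drug for 48 h at five concentration levels (100, 10, 1.0, 0.1 and 0.01). Growth was estimated by sulforhodamine B protein staining. GI50 is the concentration giving a 50% reduction in net protein increase versus untreated control cells over the incubation. TGI (total growth inhibition) and LC50 (50% cell kill) were also derived.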

COLO 205 = experiment: Antitumor activity against human COLO205 cells after 48 hrs by SRB assay; conditions: COLO 205, 48 h; for CC50: read-out: LC50 (the source's name); outline: as §1
[1] = Antitumor activity against human Hs 578T cells after 48 hrs by SRB assay; conditions: for CC50: read-out: LC50 (the source's name); outline: as §1
MCF7 = experiment: Antitumor activity against human MCF7 cells after 48 hrs by SRB assay; conditions: MCF7, 48 h; for CC50: read-out: LC50 (the source's name); outline: as §1
NCI/ADR-RES = experiment: Antitumor activity against human NCI/ADR-RES cells after 48 hrs by SRB assay; conditions: for CC50: read-out: LC50 (the source's name); outline: as §1
HOP-62 = experiment: Antitumor activity against human HOP62 cells after 48 hrs by SRB assay; conditions: HOP-62, 48 h; outline: as §1
HCT-116 = experiment: Antitumor activity against human HCT116 cells after 48 hrs by SRB assay; conditions: HCT-116, 48 h; outline: as §1
HT-29 = experiment: Antitumor activity against human HT-29 cells after 48 hrs by SRB assay; conditions: HT-29, 48 h; outline: as §1
SF-539 = experiment: Antitumor activity against human SF539 cells after 48 hrs by SRB assay; conditions: SF-539, 48 h; for CC50: read-out: LC50 (the source's name); outline: as §1
SR = experiment: Antitumor activity against human SR cells after 48 hrs by SRB assay; conditions: for CC50: read-out: LC50 (the source's name)
Outline: (§2)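 NCI 60-cell-line secondary screen. Continuous 48 h exposure at five concentration levels. Cell growth estimated by sulforhodamine B protein staining. GI50 taken as the concentration giving 50% reduction in net protein increase relative to untreated control cells over the incubation. TGI (total growth inhibition) and LC50 (50% cell kill) were also derived.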

SK-MEL-2 = experiment: Antitumor activity against human SK-MEL-2 cells after 48 hrs by SRB assay; conditions: SK-MEL-2, 48 h; for CC50: read-out: LC50 (the source's name); outline: as §1
SW-620 = experiment: Antitumor activity against human SW620 cells after 48 hrs by SRB assay; conditions: SW-620, 48 h; for CC50: read-out: LC50 (the source's name); outline: as §2
SN12C = experiment: Antitumor activity against human SN12C cells after 48 hrs by SRB assay; conditions: for CC50: read-out: LC50 (the source's name); outline: as §1
OVCAR-3 = experiment: Antitumor activity against human OVCAR3 cells after 48 hrs by SRB assay; conditions: OVCAR-3, 48 h; for CC50: read-out: LC50 (the source's name); outline: as §1
U-251 = experiment: Antitumor activity against human U251 cells after 48 hrs by SRB assay; conditions: U-251, 48 h; for CC50: read-out: LC50 (the source's name); outline: as §2
HCC 2998 = experiment: Antitumor activity against human HCC2998 cells after 48 hrs by SRB assay; conditions: HCC 2998, 48 h; for CC50: read-out: LC50 (the source's name)
Outline: (§3)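 NCI 60-cell-line secondary screen: continuous drug exposure for 48 h at five concentration levels (100, 10, 1.0, 0.1 and 0.01). Cell growth was estimated by sulforhodamine B (SRB) protein staining. GI50 is the concentration giving a 50% reduction in net protein increase relative to untreated control cells during the incubation. TGI and LC50 were derived from the same data.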

HL-60(TB) = experiment: Antitumor activity against human HL-60(TB) cells after 48 hrs by SRB assay; conditions: HL-60, 48 h; outline: as §3
SK-OV-3 = experiment: Antitumor activity against human SKOV3 cells after 48 hrs by SRB assay; conditions: SK-OV-3, 48 h; for CC50: read-out: LC50 (the source's name); outline: as §1
ACHN = experiment: Antitumor activity against human ACHN cells after 48 hrs by SRB assay; conditions: for CC50: read-out: LC50 (the source's name); outline: as §1
NCI-H226 = experiment: Antitumor activity against human NCI-H226 cells after 48 hrs by SRB assay; conditions: NCI-H226, 48 h; outline: as §1
OVCAR-4 = experiment: Antitumor activity against human OVCAR4 cells after 48 hrs by SRB assay; conditions: OVCAR-4, 48 h; for CC50: read-out: LC50 (the source's name); outline: as §1
KM12 = experiment: Antitumor activity against human KM12 cells after 48 hrs by SRB assay; conditions: KM12, 48 h; for CC50: read-out: LC50 (the source's name); outline: as §1
A498 = experiment: Antitumor activity against human A498 cells after 48 hrs by SRB assay; conditions: A498, 48 h; for CC50: read-out: LC50 (the source's name); outline: as §1
IGROV-1 = experiment: Antitumor activity against human IGROV1 cells after 48 hrs by SRB assay; conditions: IGROV-1, 48 h; for CC50: read-out: LC50 (the source's name); outline: as §1
DU-145 = experiment: Antitumor activity against human DU145 cells after 48 hrs by SRB assay; conditions: DU-145, 48 h; for CC50: read-out: LC50 (the source's name); outline: as §1
NCI-H23 = experiment: Antitumor activity against human NCI-H23 cells after 48 hrs by SRB assay; conditions: NCI-H23, 48 h; outline: as §1
CCRF-CEM = experiment: Antitumor activity against human CCRF-CEM cells after 48 hrs by SRB assay; conditions: for CC50: read-out: LC50 (the source's name); outline: as §1
NCI-H460 = experiment: Antitumor activity against human NCI-H460 cells after 48 hrs by SRB assay; conditions: NCI-H460, 48 h; for CC50: read-out: LC50 (the source's name); outline: as §1
HOP-92 = experiment: Antitumor activity against human HOP92 cells after 48 hrs by SRB assay; conditions: HOP-92, 48 h; outline: as §1

## COC(=O)c1ccc2c(c1)nc(-c1cc3ccccc3[nH]c1=O)n2-c1cc(C(C)(C)C)[nH]n1
PC-3
  GI50: 2270 nM
  TGI: > 100 µM
  CC50: > 100 µM
COLO 205
  TGI: > 100 µM
  CC50: > 100000 nM
[1]
  GI50: 619 nM
  TGI: 34.1 µM
  CC50: > 100 µM
MCF7
  GI50: > 100000 nM
  TGI: > 100 µM
  CC50: > 100 µM
NCI/ADR-RES
  GI50: 5.29 µM
  TGI: > 100 µM
  CC50: > 100 µM
HOP-62
  GI50: 996 nM
  LC50 (concentration giving 50% cell kill): > 100 µM
  TGI: > 100 µM
HCT-116
  GI50: 1740 nM
  LC50: > 100000 nM
  TGI: > 100 µM
HT-29
  GI50: 1340 nM
  LC50 (50% cell kill): > 100 µM
  TGI: > 100 µM
SF-539
  GI50: 4.12 µM
  TGI: > 100 µM
  CC50: > 100000 nM
SR
  GI50: 10 µM
  TGI: > 100 µM
  CC50: > 100 µM
SK-MEL-2
  GI50: 2.25 µM
  TGI: > 100 µM
  CC50: > 100 µM
SW-620
  TGI: > 100 µM
  CC50: > 100 µM
SN12C
  GI50: 5.61 µM
  TGI: > 100 µM
  CC50: > 100 µM
OVCAR-3
  GI50: 6.27 µM
  TGI: > 100 µM
  CC50: > 100000 nM
U-251
  GI50: 652 nM
  TGI: > 100 µM
  CC50: > 100 µM
HCC 2998
  CC50: > 100 µM
HL-60(TB)
  GI50: 322 nM
  LC50: > 100 µM
SK-OV-3
  GI50: 28.5 µM
  TGI: > 100 µM
  CC50: > 100 µM
ACHN
  GI50: > 100000 nM
  TGI: > 100 µM
  CC50: > 100 µM
NCI-H226
  GI50: 7 µM
  LC50 (50% cell kill): > 100 µM
  TGI: > 100 µM
OVCAR-4
  TGI: > 100 µM
  CC50: > 100 µM
KM12
  GI50: 1290 nM
  CC50: > 100 µM
A498
  GI50: 13.6 µM
  TGI: 76.9 µM
  CC50: > 100000 nM
IGROV-1
  GI50: 965 nM
  TGI: > 100 µM
  CC50: > 100 µM
DU-145
  GI50: 2.37 µM
  TGI: > 100 µM
  CC50: > 100 µM
NCI-H23
  GI50: 2.78 µM
  LC50 (50% cell kill): > 100 µM
  TGI: > 100 µM
CCRF-CEM
  GI50: 585 nM
  TGI: > 100 µM
  CC50: > 100 µM
NCI-H460
  GI50: 630 nM
  TGI: > 100 µM
  CC50: > 100 µM

## COC(=O)c1ccc2c(c1)nc(-c1ccc(Cl)cc1)n2-c1cc(C(C)(C)C)[nH]n1
PC-3
  GI50: 2930 nM
  TGI: 15.7 µM
  CC50: > 100 µM
COLO 205
  GI50: 2290 nM
  TGI: 6.04 µM
  CC50: 463 nM
[1]
  GI50: 1720 nM
  TGI: 7.86 µM
  CC50: > 100 µM
MCF7
  GI50: 2790 nM
  TGI: 12.3 µM
  CC50: > 100 µM
NCI/ADR-RES
  GI50: 2.72 µM
  TGI: 7.35 µM
  CC50: > 100 µM
HOP-62
  GI50: 3410 nM
  LC50 (concentration giving 50% cell kill): > 100 µM
  TGI: 21 µM
HCT-116
  GI50: 3470 nM
  LC50: 563 nM
  TGI: 12.3 µM
HT-29
  GI50: 3650 nM
  LC50 (50% cell kill): > 100 µM
  TGI: 15.4 µM
SF-539
  GI50: 2.54 µM
  TGI: 8.95 µM
  CC50: 521 nM
SR
  GI50: 3.23 µM
  TGI: > 100 µM
  CC50: > 100 µM
SK-MEL-2
  GI50: 3.89 µM
  TGI: 18.1 µM
  CC50: > 100 µM
SW-620
  GI50: 3.24 µM
  TGI: > 100 µM
  CC50: > 100 µM
SN12C
  GI50: 4.34 µM
  TGI: 27.7 µM
  CC50: > 100 µM
OVCAR-3
  GI50: 2.35 µM
  TGI: 6.13 µM
  CC50: 915 nM
U-251
  GI50: 4130 nM
  TGI: 22.7 µM
  CC50: > 100 µM
HCC 2998
  GI50: 3.9 µM
  TGI: 19.8 µM
  CC50: > 100 µM
HL-60(TB)
  GI50: 4030 nM
  LC50: > 100 µM
  TGI: 11.2 µM
SK-OV-3
  GI50: 3.71 µM
  TGI: 31 µM
  CC50: > 100 µM
ACHN
  GI50: 3000 nM
  TGI: 9.34 µM
  CC50: > 100 µM
NCI-H226
  GI50: 4.09 µM
  LC50 (50% cell kill): > 100 µM
  TGI: 44 µM
OVCAR-4
  GI50: 3.4 µM
  TGI: > 100 µM
  CC50: > 100 µM
KM12
  GI50: 2120 nM
  TGI: 6.07 µM
  CC50: > 100 µM
A498
  GI50: 2.26 µM
  TGI: 9.76 µM
  CC50: 858 nM
IGROV-1
  GI50: 3640 nM
  TGI: 25 µM
  CC50: > 100 µM
DU-145
  GI50: 3.7 µM
  TGI: 25.8 µM
  CC50: > 100 µM
NCI-H23
  GI50: 3.42 µM
  LC50 (50% cell kill): > 100 µM
  TGI: 36 µM
CCRF-CEM
  GI50: 4910 nM
  TGI: > 100 µM
  CC50: > 100 µM
HOP-92
  GI50: 1150 nM
  TGI: 8.02 µM
HOP-92; read-out: LC50 (the source's name)
  CC50: > 100 µM
NCI-H460
  GI50: 2950 nM
  TGI: 8.81 µM
  CC50: > 100 µM
